Shown are actives, neighbours in structure and some others; about 3.5% of the full set was active somewhere.
PGC1a acetyl inh: inhibitors of PGC1a acetylation signal, primary screen, cell-based, U2OS, AlphaScreen, inhibitor mode. AID 651687, 2012. AlphaScreen anti-acetyl-lysine; with virally co-expressed GCN5 acetyltransferase. 350,000 tested, 0.17% active. inhibition, % at 15.6 µM;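 active = every replicate shows inhibition of at least 40%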;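 note: 0% = neutral control wells and 100% = positive control wells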
Cneo AK release: Cryptococcus neoformans cell lysis inducers, primary screen, AK release luminescence, single concentration | C. neoformans lysis, adenylate kinase release luminescence, 4 h; normalised: neutral wells 0, clomiphene wells 100 | lysis activity, % at 15 µM | 360,000 tested, 0.2% active | AID 651654, 2012;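 active = mean lysis activity across replicates of at least 80%, whatever share of replicates individually reach that level; inactive = mean lysis activity below 80%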
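Assay system: Cryptococcus neoformans yeast cells / Dosing: single-point compound dose / Timing: 4 h at 37 °C static, read 1 h later / Measured by: luminescence of released adenylate kinase using an AK detection reagent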
ERAP1 inh: human ERAP1 aminopeptidase inhibitors, primary screen, biochemical, single point, plate reader | inhibition, % at 10.7 µM | Endoplasmic reticulum aminopeptidase 1 (Homo sapiens), Q9NZ08 | 340,000 tested, 0.15% active | recombinant ERAP1, Leu-AMC fluorescence, 60 min;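 active = mean replicate inhibition of at least 30%, or all replicates individually reaching that 30% level; inactive = mean below 30% and not every replicate reaching it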;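 note: 0% = neutral control wells and 100% = L-leucinethiol positive control wells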
Target sequence (Q9NZ08 whole entry, looked up): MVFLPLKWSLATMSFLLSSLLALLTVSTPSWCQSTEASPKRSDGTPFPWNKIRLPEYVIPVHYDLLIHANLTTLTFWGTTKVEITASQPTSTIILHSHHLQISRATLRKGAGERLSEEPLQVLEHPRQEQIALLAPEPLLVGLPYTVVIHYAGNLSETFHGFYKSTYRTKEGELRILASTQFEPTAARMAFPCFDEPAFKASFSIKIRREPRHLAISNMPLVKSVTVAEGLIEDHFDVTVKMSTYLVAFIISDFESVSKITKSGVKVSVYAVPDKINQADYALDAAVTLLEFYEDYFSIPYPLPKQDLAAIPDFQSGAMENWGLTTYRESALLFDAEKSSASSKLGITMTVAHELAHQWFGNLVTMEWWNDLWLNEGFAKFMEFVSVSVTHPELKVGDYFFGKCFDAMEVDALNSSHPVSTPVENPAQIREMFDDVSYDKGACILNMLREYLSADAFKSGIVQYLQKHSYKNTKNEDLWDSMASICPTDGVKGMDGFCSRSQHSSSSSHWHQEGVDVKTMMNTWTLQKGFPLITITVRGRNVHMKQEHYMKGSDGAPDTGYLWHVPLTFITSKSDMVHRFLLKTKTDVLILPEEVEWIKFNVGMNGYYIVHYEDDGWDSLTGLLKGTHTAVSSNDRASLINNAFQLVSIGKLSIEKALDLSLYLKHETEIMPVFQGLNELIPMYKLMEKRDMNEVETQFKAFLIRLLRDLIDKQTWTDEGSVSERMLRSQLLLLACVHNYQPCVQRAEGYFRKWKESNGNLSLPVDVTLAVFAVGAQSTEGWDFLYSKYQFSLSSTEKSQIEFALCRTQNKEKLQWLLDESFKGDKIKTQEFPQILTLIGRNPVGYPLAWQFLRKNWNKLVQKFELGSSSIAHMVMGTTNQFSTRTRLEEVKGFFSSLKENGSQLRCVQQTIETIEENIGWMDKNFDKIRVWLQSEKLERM
Ecoli rRNA inh: reduced GFP signal of wild-type E. coli, primary screen, bacterial rRNA inhibitor project, GFP/RFP fluorescence, OD600, single point; GFP signal change (wild-type ribosome), % (no concentration beside the values); AID 720706, 2013; E. coli WT GFP vs humanized-ribosome RFP mutants, 24 h; stronger effect = lower value; DMSO median 0, no signal -100; 350,000 tested, 1.6% active;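 active = significant combined selectivity score with lowered wild-type GFP, culture density cut under 30%, mutant RFP and density less affected; inactive = any of these conditions unmet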
Env fusion inh: inhibitors of HIV-1 Env-driven cell-cell fusion, primary screen, HeLa-JRFL effector, CEM21 target cells, luciferase; inhibition, % at 12.3 µM; 360,000 tested, 1.1% active;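 active = mean replicate inhibition score of at least 50 and every replicate individually at or above 50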;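 note: 0% = plate neutral controls and 100% = maraviroc near 300 nM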
FGF22 binding: binders of human FGF22 protein, primary screen, FGF22 synaptogenesis inhibitor project, biophysical, thermal shift, single point | Fibroblast growth factor 22 (Homo sapiens), Q9HCT0 | recombinant FGF22 thermal shift, SYPRO orange fluorescence; percent of sucrose octasulfate shift, DMSO zero | activity (Tm shift, normalised), % at 9.99 µM | 340,000 tested, 1.5% active | AID 651658, 2012;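 active = mean Tm shift, scaled 0 neutral to 100 positive control, at about 1.3% or above, every replicate too, limit read from the data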
An asterisk follows results filed as active; ? = inconclusive; / = not tested or not shown; [ ] = dose if it differs, or a comment.

SMILES	PGC1a acetyl inh	Cneo AK release	ERAP1 inh	Ecoli rRNA inh	Env fusion inh	FGF22 binding
COC(C(=O)NCc1ccc(C)cc1)c1ccccc1 (stereo unspecified)	1	/	1	10	-17	43*
Fc1ccc(-n2cc(CNCCc3cccnc3)c(-c3ccccc3Cl)n2)cc1	/	/	-6	-40*	?	0
C[C@H](CO)N1C[C@H](C)[C@@H](CN(C)C(=O)Nc2cccc3ccccc23)OCCCC[C@H](C)Oc2ccc(NC(=O)Nc3ccc4c(c3)OCO4)cc2C1=O	-2	-2	-3	1	-23[16.7 µM]	1.7*
CNS(=O)(=O)c1cc(NC(=O)c2cnc(SC)n2-c2ccccc2)ccc1C	/	-2	-4	-21*	-42	0
Cc1ccccc1C(=O)NC1CCN(CC(=O)Nc2ccc3c(c2)OCCO3)CC1	0	/	0	15	8	43
OCC#Cc1ncc(C(F)(F)F)cc1Cl	-11	/	-3	/	9	43*
Cc1nc(C)c(C(=O)N2CCCC(C(=O)c3cc(F)ccc3F)C2)s1 (stereo unspecified)	2	0	3	0	10	0
O=C1Oc2ccccc2C(=O)/C1=C/N1CCN(c2ccccc2F)CC1	5	/	0	-30*	25	0
C[C@H]1CCCCO[C@H](CN(C)C(=O)Nc2ccc(F)cc2)[C@@H](C)CN([C@@H](C)CO)C(=O)c2cc(NC(=O)Nc3ccc(F)cc3)ccc2O1	-18	-1	3	-1	62*[16.7 µM]	0
C[C@@H]1CCCCO[C@@H](CN(C)Cc2ccc(C(F)(F)F)cc2)[C@H](C)CN([C@@H](C)CO)C(=O)c2cc(NC(=O)c3ccccc3)ccc2O1	-36	55	1	-1	56*[16.7 µM]	0
CN(CCc1ccccc1)C(c1ccnc2ccccc12)c1nnnn1-c1ccc2c(c1)OCCO2 (stereo unspecified)	/	/	-1	-15	60*	0
Nc1cc(S(=O)(=O)N2CCOCC2)ccc1N1CCCCC1	5	-1	-2	/	-10	0
Cc1cc2nc3ccc(=[N+](C)C)cc-3sc2cc1N	-27	/	/	/	/	/
O=C(C(=NNc1ccccc1)c1ccccc1)c1ccccc1	-1	-1	-1	-9	/	0
CCCSCCCNC(=O)c1ccc(C)c(NC(=O)C2=C(C)OCCS2)c1	9	3	0	-8	-12	0
COc1ccccc1OCCSc1nnnn1-c1ccc(C)cc1	-11	-4	-1	-8	-16	0
CCCCN(C)Cc1c(C)[nH]c2ccccc2c1=O	?	/	0	20	-20	43*
COc1ccc(NC(=O)CCNC(=O)c2ccco2)cc1S(=O)(=O)N(C)C	6	1	2	-1	-32	0
COc1cccc(/C(O)=C2/C(=O)C(=O)N(CCN3CCOCC3)C2c2cccnc2)c1 (stereo unspecified)	-2	-2	/	/	/	/
C/C=C/c1ccc2c(c1)O[C@@H](CN(C)C(=O)Nc1ccc(C(F)(F)F)cc1)[C@@H](C)CN([C@@H](C)CO)S2(=O)=O	-10	1	0	0	1[16.7 µM]	1.3*
CC(=O)OCn1nnc2ccccc2c1=O	-4	-1	/	/	/	/
FC(F)(F)c1cccc(NC(=S)NCc2ccc(Cl)cc2)c1	/	/	/	/	64*	/
COc1cccc(Nc2nc(NCCO)nc(N3CCCC3)n2)c1	/	2	1	-25*	0	0
Cc1ccc(NC(=O)CN2C(=O)S/C(=C/c3ccc(O)c([N+](=O)[O-])c3)C2=O)cc1C	7	/	0	-9	14	0

High-throughput results as filed in PubChem BioAssay.
